In all, about 5,600 compounds went through this assay and about 1,200 (21%) were called active. Roughly 3% stayed inconclusive and do not appear here.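 How the source made its calls: active means mean inhibition above about 95%, with at least 55% of replicates also reaching it (limit read from the data); inconclusive means meets just one of the two conditions; inactive means meets neither condition.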 Not all results are given here.
Test: Trypanosoma cruzi growth blockers in host fibroblasts – NIH3T3 host cells, beta-gal parasites, cherry-pick, set 2, confirmation (AID 651740);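 further: plate controls were neutral control median for no effect and positive control median for full effect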
Settings: T. cruzi beta-gal in NIH3T3, GalScreen luminescence, 90 h; at 2.09 µM; active compounds read high
Summary of the method: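 Material: T. cruzi Tulahuen C4 (beta-gal) in NIH/3T3 cells | Schedule: Host attachment 3 h, co-culture ≥90 h, lysis 60 min | Signal: GalScreen lysis and luminescent beta-gal signal | Also added: 5000 beta-gal T. cruzi trypomastigotes per well | Compound: Single point, 100 nL compound in DMSO pinned per well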

Question: For `COc1ccc(C#Cc2ccc([C@H]3[C@H](CO)N4CCCCN(C(=O)Cc5ccccc5)C[C@@H]34)cc2)cc1`, which inhibition is on record?
Answer: 111% (active)

Question: For `O=C(Cc1ccccn1)N1CCCCN2[C@@H](CO)[C@@H](c3ccc(C#Cc4ccccc4)cc3)[C@@H]2C1`, which inhibition is on record?
Answer: 56.8% (inactive)

Question: For `C/C=C/c1ccc([C@H]2[C@H](CO)N3CCCCN(C(=O)Cc4ccncc4)C[C@@H]23)cc1`, which inhibition is on record?
Answer: 82.3% (inactive)

Question: Which inhibition does the source give for `COc1ccc(-c2ccc([C@H]3[C@H](CO)N4CCCCN(C(=O)Cc5ccncc5)C[C@@H]34)cc2)cc1` here?
Answer: 66.4% (inactive)

Question: With `O=C(Cc1cccnc1)N1CCCCN2[C@@H](CO)[C@H](c3ccc(C#CC4CCCC4)cc3)[C@@H]2C1` as the molecule, how does the inhibition read?
Answer: 46.3% (inactive)
